Series [1] in a line: Diuretic activity was evaluated by measuring amount of K+ during 0-6 hr in urine of normotensive […] monkey at 30mg/kg, po. In kind it is ADME, organism-based. The following applies: simiiformes, in vivo. The method in brief: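 Male and female cynomolgus monkeys, fasted 16–18 h with water until dosing, six per dose. Compound or vehicle was given by pediatric nasogastric tube, followed at once by a 50 mL/kg water load. Monkeys were kept in metabolism cages without food or water for 6 h. Urine was collected at 0–1, 1–2, 2–4 and 4–6 h, and volume, electrolytes, uric acid and glucose were measured.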

Another series deals with Canis familiaris. Nature of the series: Diuretic activity was evaluated by measuring amount of K+ during 0-6 hr in urine of normotensive saline loaded dogs at 3.0mg/kg, po. The format is ADME, organism-based, Canis lupus familiaris. The following applies: dog, in vivo, 3 mg/kg. The method in brief:
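Conscious female dogs, each given one oral dose per experiment. Urine and heparinized venous plasma were taken at each collection time. Urine was centrifuged and chilled, and plasma was separated within 30 min. Both were assayed for Na+, K+, Cl−, urate and glucose. Results are mean excretion in mequiv kg−1 (6 h)−1, with at least two dogs per dose.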

The next series concerns Rattus norvegicus. As to the kind of experiment: Percent change of arterial blood pressure in spontaneously hypertensive rats at the dose of 10 mg/kg (p.o.) after […] (control BP(mm Hg)=219). The format is functional. As to conditions: route oral.

This note sets out measurements from ChEMBL document CHEMBL1122781, “[(Aminomethyl)aryloxy]acetic acid esters. A new class of high-ceiling diuretics. 1. Effects of nitrogen and aromatic nuclear substitution” (J Med Chem, 1984).

Regarding `CCOC(=O)COc1ccc(C(=O)c2ccc(O)c(CN)c2)c(Cl)c1Cl.Cl`, the Diuretic activity in series [1] is given as 1.5 m equiv kg-1; in the series on Canis familiaris it was 1.8 m equiv kg-1. In addition, in the series on Rattus norvegicus, the Change is -31%.
